In ChEMBL document CHEMBL4673214, “Synthesis and antibacterial bioactivities of cationic deacetyl linezolid amphiphiles” (Eur J Med Chem, 2018):
≈ marks a conversion by molar mass, not a printed value.

How the values were obtained:
Staphylococcus aureus [1] = assay: Resistance ratio of compound MIC for Staphylococcus aureus ATCC 29213 after 20 passages to compound MIC for Staphylococcus aureus ATCC 29213 after 16 to 20 hrs by CLSI-based broth microdilution method; assay type: functional
Outline: (§1)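 Serial passaging: after each 24 h MIC assay, cells grown at 1/2 MIC were transferred and the MIC assayed again, for 20 passages. Done with S. aureus, E. coli and MRSA. MIC plotted against days of passage. Experiment repeated twice.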

Staphylococcus aureus [2] = assay: Antibacterial activity against Staphylococcus aureus ATCC 29213 assessed as reduction in bacterial growth incubated for 16 to 20 hrs by CLSI-based broth microdilution method; assay type: functional; settings: time 16-20 hrs
Outline: (§2)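 Broth microdilution following CLSI, in cation-adjusted Mueller-Hinton broth. Inoculum from a 4-6 h culture (~10^8 CFU/mL), diluted to ~10^6 CFU/mL. Water stocks were serially diluted in MHB (256 to 0.5 µg/mL) and mixed 1:1 with the inoculum. Plates ran 16-20 h at 37 °C. MIC was read visually. Each concentration was tested in duplicate, and the experiment was repeated at least twice.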

Escherichia coli [3] = assay: Resistance ratio of compound MIC for Escherichia coli ATCC 25922 after 20 passages to compound MIC for Escherichia coli ATCC 25922 after 16 to 20 hrs by CLSI-based broth microdilution method; assay type: functional; outline: as §1
Escherichia coli [4] = assay: Antibacterial activity against Escherichia coli ATCC 25922 assessed as reduction in bacterial growth incubated 16 to 20 hrs by CLSI-based broth microdilution method; assay type: functional; settings: time 16-20 hrs; outline: as §2
Klebsiella pneumoniae [5] = assay: Antibacterial activity against carbapenem-resistant Klebsiella pneumoniae clinical isolate 9 assessed as reduction in bacterial growth incubated for 16 to 20 hrs by CLSI-based broth microdilution method; assay type: functional; settings: time 16-20 hrs
Outline: (§3)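 Clinical isolates tested by broth microdilution in cation-adjusted Mueller-Hinton broth. Cultures grown 4-6 h (~10^8 CFU/mL) were diluted to ~10^6 CFU/mL and mixed 1:1 with compound serial dilutions made from 256 down to 0.5 µg/mL (pre-mixing). Plates held at 37 °C for 16-20 h, then read for growth. Each concentration run in duplicate, whole experiment at least twice.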

Klebsiella pneumoniae [6] = assay: Antibacterial activity against carbapenem-resistant Klebsiella pneumoniae clinical isolate 2 assessed as reduction in bacterial growth incubated for 16 to 20 hrs by CLSI-based broth microdilution method; assay type: functional; settings: time 16-20 hrs; outline: as §3
Staphylococcus aureus [7] = assay: Antibacterial activity against methicillin-resistant Staphylococcus aureus clinical isolate 3 assessed as reduction in bacterial growth incubated for 16 to 20 hrs by CLSI-based broth microdilution method; assay type: functional; settings: time 16-20 hrs; outline: as §3
Enterobacteriaceae [8] = assay: Antibacterial activity against NDM1 producing carbapenem-resistant Enterobacteriaceae clinical isolate 1 assessed as reduction in bacterial growth incubated for 16 to 20 hrs by CLSI-based broth microdilution method; assay type: functional; settings: time 16-20 hrs; outline: as §3
Staphylococcus aureus [9] = assay: Antibacterial activity against methicillin-resistant Staphylococcus aureus clinical isolate 6 assessed as reduction in bacterial growth incubated for 16 to 20 hrs by CLSI-based broth microdilution method; assay type: functional; settings: time 16-20 hrs; outline: as §3
Klebsiella pneumoniae [10] = assay: Antibacterial activity against carbapenem-resistant Klebsiella pneumoniae clinical isolate 10 assessed as reduction in bacterial growth incubated for 16 to 20 hrs by CLSI-based broth microdilution method; assay type: functional; settings: time 16-20 hrs; outline: as §3
Staphylococcus aureus [11] = assay: Antibacterial activity against methicillin-resistant Staphylococcus aureus clinical isolate 2 assessed as reduction in bacterial growth incubated for 16 to 20 hrs by CLSI-based broth microdilution method; assay type: functional; settings: time 16-20 hrs; outline: as §3
Staphylococcus aureus [12] = assay: Antibacterial activity against methicillin-resistant Staphylococcus aureus clinical isolate 1 assessed as reduction in bacterial growth incubated for 16 to 20 hrs by CLSI-based broth microdilution method; assay type: functional; settings: time 16-20 hrs; outline: as §3
Staphylococcus aureus [13] = assay: Antibacterial activity against methicillin-resistant Staphylococcus aureus clinical isolate 10 assessed as reduction in bacterial growth incubated for 16 to 20 hrs by CLSI-based broth microdilution method; assay type: functional; settings: time 16-20 hrs; outline: as §3
Enterobacteriaceae [14] = assay: Antibacterial activity against NDM1 producing carbapenem-resistant Enterobacteriaceae clinical isolate 7 assessed as reduction in bacterial growth incubated for 16 to 20 hrs by CLSI-based broth microdilution method; assay type: functional; settings: time 16-20 hrs; outline: as §3
Staphylococcus aureus [15] = assay: Antibacterial activity against methicillin-resistant Staphylococcus aureus clinical isolate 4 assessed as reduction in bacterial growth incubated for 16 to 20 hrs by CLSI-based broth microdilution method; assay type: functional; settings: time 16-20 hrs; outline: as §3
Staphylococcus aureus [16] = assay: Antibacterial activity against methicillin-resistant Staphylococcus aureus clinical isolate 9 assessed as reduction in bacterial growth incubated for 16 to 20 hrs by CLSI-based broth microdilution method; assay type: functional; settings: time 16-20 hrs; outline: as §3
Staphylococcus aureus [17] = assay: Antibacterial activity against methicillin-resistant Staphylococcus aureus clinical isolate 7 assessed as reduction in bacterial growth incubated for 16 to 20 hrs by CLSI-based broth microdilution method; assay type: functional; settings: time 16-20 hrs; outline: as §3
Enterobacteriaceae [18] = assay: Antibacterial activity against NDM1 producing carbapenem-resistant Enterobacteriaceae clinical isolate 8 assessed as reduction in bacterial growth incubated for 16 to 20 hrs by CLSI-based broth microdilution method; assay type: functional; settings: time 16-20 hrs; outline: as §3
[19] = Solubility of the compound in water at room temperature; assay type: physicochemical; settings: buffer
Staphylococcus aureus [20] = assay: Antibacterial activity against methicillin-resistant Staphylococcus aureus clinical isolate 5 assessed as reduction in bacterial growth incubated for 16 to 20 hrs by CLSI-based broth microdilution method; assay type: functional; settings: time 16-20 hrs; outline: as §3
Klebsiella pneumoniae [21] = assay: Antibacterial activity against carbapenem-resistant Klebsiella pneumoniae clinical isolate 3 assessed as reduction in bacterial growth incubated for 16 to 20 hrs by CLSI-based broth microdilution method; assay type: functional; settings: time 16-20 hrs; outline: as §3
Klebsiella pneumoniae [22] = assay: Antibacterial activity against carbapenem-resistant Klebsiella pneumoniae clinical isolate 8 assessed as reduction in bacterial growth incubated for 16 to 20 hrs by CLSI-based broth microdilution method; assay type: functional; settings: time 16-20 hrs; outline: as §3
[23] = Hemolytic activity in sheep RBC incubated for 1 hr; assay type: ADME, cell-based, Ovis aries, Erythrocyte; settings: sheep red blood cells (erythrocytes)
Outline: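 Sheep RBCs were resuspended at 5% in PBS and mixed 3:1 with serial dilutions (2560 to 5 µg/mL, pre-mixing levels), then incubated 1 h at 37 °C. After centrifugation, supernatant A540 was read. Hemolysis % was calculated as (A−A0)/(Atotal−A0)×100, with untreated RBCs as 0% and 0.1% Triton X-100 as total lysis.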

Klebsiella pneumoniae [24] = assay: Antibacterial activity against carbapenem-resistant Klebsiella pneumoniae clinical isolate 1 assessed as reduction in bacterial growth incubated for 16 to 20 hrs by CLSI-based broth microdilution method; assay type: functional; settings: time 16-20 hrs; outline: as §3
Enterobacteriaceae [25] = assay: Antibacterial activity against NDM1 producing carbapenem-resistant Enterobacteriaceae clinical isolate 6 assessed as reduction in bacterial growth incubated for 16 to 20 hrs by CLSI-based broth microdilution method; assay type: functional; settings: time 16-20 hrs; outline: as §3
Enterobacteriaceae [26] = assay: Antibacterial activity against NDM1 producing carbapenem-resistant Enterobacteriaceae clinical isolate 3 assessed as reduction in bacterial growth incubated for 16 to 20 hrs by CLSI-based broth microdilution method; assay type: functional; settings: time 16-20 hrs; outline: as §3
Klebsiella pneumoniae [27] = assay: Antibacterial activity against carbapenem-resistant Klebsiella pneumoniae clinical isolate 7 assessed as reduction in bacterial growth incubated for 16 to 20 hrs by CLSI-based broth microdilution method; assay type: functional; settings: time 16-20 hrs; outline: as §3
Enterobacteriaceae [28] = assay: Antibacterial activity against NDM1 producing carbapenem-resistant Enterobacteriaceae clinical isolate 9 assessed as reduction in bacterial growth incubated for 16 to 20 hrs by CLSI-based broth microdilution method; assay type: functional; settings: time 16-20 hrs; outline: as §3
Klebsiella pneumoniae [29] = assay: Antibacterial activity against carbapenem-resistant Klebsiella pneumoniae clinical isolate 5 assessed as reduction in bacterial growth incubated for 16 to 20 hrs by CLSI-based broth microdilution method; assay type: functional; settings: time 16-20 hrs; outline: as §3
Enterobacteriaceae [30] = assay: Antibacterial activity against NDM1 producing carbapenem-resistant Enterobacteriaceae clinical isolate 10 assessed as reduction in bacterial growth incubated for 16 to 20 hrs by CLSI-based broth microdilution method; assay type: functional; settings: time 16-20 hrs; outline: as §3
Enterococcus faecalis = assay: Antibacterial activity against Enterococcus faecalis ATCC 29212 assessed as reduction in bacterial growth incubated 16 to 20 hrs by CLSI-based broth microdilution method; assay type: functional; settings: time 16-20 hrs; outline: as §2
Staphylococcus aureus [31] = assay: Antibacterial activity against methicillin-resistant Staphylococcus aureus clinical isolate 8 assessed as reduction in bacterial growth incubated for 16 to 20 hrs by CLSI-based broth microdilution method; assay type: functional; settings: time 16-20 hrs; outline: as §3
Enterobacteriaceae [32] = assay: Antibacterial activity against NDM1 producing carbapenem-resistant Enterobacteriaceae clinical isolate 4 assessed as reduction in bacterial growth incubated for 16 to 20 hrs by CLSI-based broth microdilution method; assay type: functional; settings: time 16-20 hrs; outline: as §3
Enterobacteriaceae [33] = assay: Antibacterial activity against NDM1 producing carbapenem-resistant Enterobacteriaceae clinical isolate 5 assessed as reduction in bacterial growth incubated for 16 to 20 hrs by CLSI-based broth microdilution method; assay type: functional; settings: time 16-20 hrs; outline: as §3
Enterobacteriaceae [34] = assay: Antibacterial activity against NDM1 producing carbapenem-resistant Enterobacteriaceae clinical isolate 2 assessed as reduction in bacterial growth incubated for 16 to 20 hrs by CLSI-based broth microdilution method; assay type: functional; settings: time 16-20 hrs; outline: as §3
Salmonella enterica = assay: Antibacterial activity against Salmonella enterica ATCC 8387 assessed as reduction in bacterial growth incubated for 16 to 20 hrs by CLSI-based broth microdilution method; assay type: functional; settings: time 16-20 hrs; outline: as §2
Klebsiella pneumoniae [35] = assay: Antibacterial activity against carbapenem-resistant Klebsiella pneumoniae clinical isolate 4 assessed as reduction in bacterial growth incubated for 16 to 20 hrs by CLSI-based broth microdilution method; assay type: functional; settings: time 16-20 hrs; outline: as §3
Klebsiella pneumoniae [36] = assay: Antibacterial activity against carbapenem-resistant Klebsiella pneumoniae clinical isolate 6 assessed as reduction in bacterial growth incubated for 16 to 20 hrs by CLSI-based broth microdilution method; assay type: functional; settings: time 16-20 hrs; outline: as §3

In the case of `CCn1cc(C(=O)O)c(=O)c2cc(F)c(N3CCNCC3)cc21` [NORFLOXACIN], the Ratio (Staphylococcus aureus [1]) is reported as 256 and the MIC (Staphylococcus aureus [2]) is reported as 1 µg/mL (≈ 3.13 µM).
For COLISTIN, the Ratio (Escherichia coli [3]) was 32 and the MIC (Escherichia coli [4]) was 0.5 µg/mL.
`CCCCCCCCCCCCCC[N+](C)(C)CC(=O)NC[C@H]1CN(c2ccc(N3CCOCC3)c(F)c2)C(=O)O1.[Cl-]` showed an MIC (Klebsiella pneumoniae [5]) of 32 µg/mL, an MIC (Klebsiella pneumoniae [6]) of 32 µg/mL and an MIC (Staphylococcus aureus [7]) of 2 µg/mL. For the same compound, the MIC (Enterobacteriaceae [8]) was over 64 µg/mL, the MIC (Staphylococcus aureus [9]) was 2 µg/mL and the MIC (Klebsiella pneumoniae [10]) was 32 µg/mL. For the same compound, the MIC (Staphylococcus aureus [11]) was 16 µg/mL, the MIC (Staphylococcus aureus [12]) was 4 µg/mL and the MIC (Staphylococcus aureus [13]) was 8 µg/mL. For the same compound, the MIC (Enterobacteriaceae [14]) was 16 µg/mL, the MIC (Staphylococcus aureus [15]) was 4 µg/mL and the MIC (Staphylococcus aureus [16]) was 2 µg/mL. For the same compound, the MIC (Staphylococcus aureus [17]) was 2 µg/mL, the MIC (Enterobacteriaceae [18]) was 16 µg/mL and the solubility [19] was “Soluble”. It also gave an MIC (Staphylococcus aureus [20]) of 4 µg/mL, an MIC (Klebsiella pneumoniae [21]) of 16 µg/mL and an MIC (Klebsiella pneumoniae [22]) of 32 µg/mL. For the same compound, the HC50 at 1 h [23] was 60 µg/mL, the MIC (Escherichia coli [4]) was 16 µg/mL and the MIC (Klebsiella pneumoniae [24]) was 32 µg/mL. It also gave an MIC (Enterobacteriaceae [25]) of 32 µg/mL, an MIC (Staphylococcus aureus [2]) of 4 µg/mL and an MIC (Enterobacteriaceae [26]) of 32 µg/mL. It also gave an MIC (Klebsiella pneumoniae [27]) of 32 µg/mL, an MIC (Enterobacteriaceae [28]) of 16 µg/mL and an MIC (Klebsiella pneumoniae [29]) of 32 µg/mL. It also gave an MIC (Enterobacteriaceae [30]) of 16 µg/mL, an MIC (Enterococcus faecalis) of 4 µg/mL and an MIC (Staphylococcus aureus [31]) of 4 µg/mL. The MIC (Enterobacteriaceae [32]) was 64 µg/mL, the MIC (Enterobacteriaceae [33]) was 32 µg/mL and the MIC (Enterobacteriaceae [34]) was over 64 µg/mL. For the same compound, the MIC (Salmonella enterica) was 16 µg/mL, the MIC (Klebsiella pneumoniae [35]) was 32 µg/mL and the MIC (Klebsiella pneumoniae [36]) was 32 µg/mL.
